Measurements published in ChEMBL document CHEMBL3227919, “Development of ethyl 3,4-dihydro-4-oxopyrimido[4,5-b]quinoline-2-carboxylate, a new prototype with oral antiallergy activity” (1979).
Calls of active or inactive are those of the source. No cut-off for these calls is given here.

Columns and labels:
Rattus norvegicus [1] = assay: Antiallergic activity in po dosed rat assessed as inhibition of antigen-induced passive cutaneous anaphylaxis; format: functional
Rattus norvegicus [2] = assay: Antiallergic activity in po dosed rat assessed as inhibition of antigen-induced passive cutaneous anaphylaxis relative to DSCG; format: functional
Rattus norvegicus [3] = assay: Antiallergic activity in Wistar Charles River rat assessed as inhibition of histamine-induced passive cutaneous anaphylaxis at 10 mg/kg, iv relative to control; format: functional
Rattus norvegicus [4] = assay: Antiallergic activity in Wistar Charles River rat assessed as inhibition of histamine-induced passive cutaneous anaphylaxis at 30 mg/kg, ip relative to control; format: functional; conditions: route intraperitoneal
Rattus norvegicus [5] = assay: Antiallergic activity in Wistar Charles River rat assessed as inhibition of histamine-induced passive cutaneous anaphylaxis at 100 mg/kg, po relative to control; format: functional
Rattus norvegicus [6] = assay: Antiallergic activity in Wistar Charles River rat assessed as inhibition of histamine-induced passive cutaneous anaphylaxis at 50 mg/kg, ip relative to control; format: functional; conditions: route intraperitoneal
Rattus norvegicus [7] = assay: Antiallergic activity in Wistar Charles River rat assessed as inhibition of histamine-induced passive cutaneous anaphylaxis at 1 mg/kg, iv relative to control; format: functional
Rattus norvegicus [8] = assay: Antiallergic activity in Wistar Charles River rat assessed as inhibition of histamine-induced passive cutaneous anaphylaxis at 0.1 mg/kg, iv relative to control; format: functional
Rattus norvegicus [9] = assay: Antiallergic activity in po dosed Wistar Charles River rat assessed as inhibition of histamine-induced passive cutaneous anaphylaxis; format: functional
Rattus norvegicus [10] = assay: Antiallergic activity in Wistar Charles River rat assessed as inhibition of histamine-induced passive cutaneous anaphylaxis at 30 mg/kg, iv relative to control; format: functional
Rattus norvegicus [11] = assay: Antiallergic activity in Wistar Charles River rat assessed as inhibition of histamine-induced passive cutaneous anaphylaxis at 3 mg/kg, iv relative to control; format: functional
Homo sapiens [12] = assay: Antiallergic activity in po dosed human assessed as concentration required to inhibit antigen-induced clinical asthma; format: functional
Rattus norvegicus [13] = assay: Antiallergic activity in po dosed rat assessed as inhibition of passive cutaneous anaphylaxis; format: functional
Rattus norvegicus [14] = assay: Antiallergic activity in Wistar Charles River rat assessed as inhibition of histamine-induced passive cutaneous anaphylaxis at 10 mg/kg, po relative to control; format: functional
Rattus norvegicus [15] = assay: Antiallergic activity in Wistar Charles River rat assessed as inhibition of histamine-induced passive cutaneous anaphylaxis at 3 mg/kg, po relative to control; format: functional
Cavia porcellus = assay: Inhibition of histamine-induced bronchoconstriction in guinea pig up to 100 mg/kg, po; format: functional, organism-based; design: dose 100 mg/kg
Rattus norvegicus [16] = assay: Antiallergic activity in Wistar Charles River rat assessed as inhibition of histamine-induced passive cutaneous anaphylaxis at 1 mg/kg, po relative to control; format: functional
Rattus norvegicus [17] = assay: Inhibition of carrageenan-induced foot edema in rat at 10 mg/kg, po; format: functional, organism-based; design: dose 10 mg/kg
Rattus norvegicus [18] = assay: Antiallergic activity in Wistar Charles River rat assessed as inhibition of histamine-induced passive cutaneous anaphylaxis at 30 mg/kg, po relative to control; format: functional
Homo sapiens [19] = assay: Antiallergic activity in po dosed human assessed as oral active dose; format: functional
Rattus norvegicus [20] = assay: Antiallergic activity in po dosed Wistar rat assessed as inhibition of ovalbumin-induced passive cutaneous anaphylaxis relative to DSCG; format: functional
Rattus norvegicus [21] = assay: Antiallergic activity in po dosed Wistar rat assessed as inhibition of ovalbumin-induced passive cutaneous anaphylaxis; format: functional
Procedure, shortened: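 Male Charles River Wistar rats, 170-210 g. Reaginic egg-albumin antiserum was raised with Bordetella pertussis or Al(OH)3, then diluted to give a 15-mm wheal and injected intradermally (0.1 mL) into shaved back skin. After 48 h, drug or saline was given, then 2.5 mg Evans blue plus 5 mg egg albumin in saline. Each site was scored as diameter (mm) × dye-intensity grade (0.5-4), summed per group of 5 or 7 rats and compared with saline controls.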

O=C(O)c1cc(=O)c2cc3c(=O)cc(C(=O)O)[nH]c3c(Cl)c2[nH]1
ED50 (Rattus norvegicus [1]): < 25.5 mg/kg
fold change (FC) (Rattus norvegicus [2]): 50

CCOC(=O)c1nc2cc(OC(=O)c3ccccc3)c(OC)cc2c(=O)[nH]1
inhibition in vivo at 10 mg/kg (Rattus norvegicus [3]): 14%

CCOC(=O)c1nc2cc3ccccc3cc2c(=O)[nH]1
inhibition in vivo at 30 mg/kg (Rattus norvegicus [4]): 27%
inhibition in vivo at 100 mg/kg (Rattus norvegicus [5]): 38%

O=C(O)c1nc2c(Br)cc(Br)cc2c(=O)[nH]1
inhibition in vivo at 50 mg/kg (Rattus norvegicus [6]): 0%

O=C([O-])c1cc(=O)c2c(OCC(O)COc3cccc4oc(C(=O)[O-])cc(=O)c34)cccc2o1.[Na+].[Na+] [CROMOLYN SODIUM]
inhibition in vivo at 10 mg/kg (Rattus norvegicus [3]): 90%
inhibition in vivo at 1 mg/kg (Rattus norvegicus [7]): 55%
inhibition in vivo at 0.1 mg/kg (Rattus norvegicus [8]): 14%
ED50 (Rattus norvegicus [9]): 1 mg/kg
inhibition in vivo at 30 mg/kg (Rattus norvegicus [10]): 99%
inhibition in vivo at 3 mg/kg (Rattus norvegicus [11]): 77%
Activity (Rattus norvegicus [5]): inactive

CCCc1c2c(c(O)c3c(=O)cc(C(=O)O)oc13)CCCC2 [PROXICROMIL]
ED50 (Rattus norvegicus [1]): 15.5 mg/kg
fold change (FC) (Rattus norvegicus [2]): 0.19
Activity (Homo sapiens [12]): 4.6 mg

CCOC(=O)c1nc2ncccc2c(=O)[nH]1
inhibition in vivo at 10 mg/kg (Rattus norvegicus [3]): 96%
inhibition in vivo at 1 mg/kg (Rattus norvegicus [7]): 6%
inhibition in vivo at 3 mg/kg (Rattus norvegicus [11]): 66%
Activity (Rattus norvegicus [5]): inactive

O=C(O)c1nc2c(C(F)(F)F)cc(Cl)cc2c(=O)[nH]1
inhibition in vivo at 10 mg/kg (Rattus norvegicus [3]): 0%

CCOC(=O)c1nc2cc(OC)c(OC)cc2c(=O)[nH]1
inhibition in vivo at 30 mg/kg (Rattus norvegicus [10]): 80%
Activity (Rattus norvegicus [5]): inactive

COc1cccc2c(=O)c(CO)coc12
ED50 (Rattus norvegicus [13]): 2 mg/kg

COc1cc2nc(C(=O)O)[nH]c(=O)c2cc1OC
inhibition in vivo at 30 mg/kg (Rattus norvegicus [10]): 69%
Activity (Rattus norvegicus [5]): inactive

CCOC(=O)CCc1n[nH]c2ccc(CC)cc2c1=O
ED50 (Rattus norvegicus [13]): 4 mg/kg

O=C(O)c1nc2ccc([N+](=O)[O-])cc2c(=O)[nH]1
inhibition in vivo at 30 mg/kg (Rattus norvegicus [10]): 67%

CCc1ccc2occ(-c3nnn[nH]3)c(=O)c2c1
ED50 (Rattus norvegicus [1]): 7 mg/kg
fold change (FC) (Rattus norvegicus [2]): 4

CCOC(=O)c1nc(O)c2cc3ccccc3nc2n1
inhibition (Rattus norvegicus [3]): inactive
inhibition in vivo at 10 mg/kg (Rattus norvegicus [14]): 75%
inhibition in vivo at 3 mg/kg (Rattus norvegicus [15]): 53%
inhibition in vivo at 1 mg/kg (Rattus norvegicus [7]): 98%
inhibition in vivo at 0.1 mg/kg (Rattus norvegicus [8]): 47%
inhibition (Cavia porcellus): inactive
inhibition in vivo at 1 mg/kg (Rattus norvegicus [16]): 12%
inhibition (Rattus norvegicus [17]): inactive
inhibition in vivo at 30 mg/kg (Rattus norvegicus [18]): 72%
ED50 (Rattus norvegicus [9]): 3 mg/kg
inhibition in vivo at 100 mg/kg (Rattus norvegicus [5]): 80%

O=C(O)c1nc2nc3ccccc3cc2c(=O)[nH]1
inhibition in vivo at 10 mg/kg (Rattus norvegicus [14]): 0%
inhibition in vivo at 1 mg/kg (Rattus norvegicus [7]): 92%
inhibition in vivo at 30 mg/kg (Rattus norvegicus [18]): 57%
inhibition in vivo at 100 mg/kg (Rattus norvegicus [5]): 96%

CCOC(=O)c1nc2c(C(F)(F)F)cc(Cl)cc2c(=O)[nH]1
inhibition in vivo at 10 mg/kg (Rattus norvegicus [3]): 0%

CCCOc1ccccc1-c1nc2[nH]nnc2c(=O)[nH]1 [ZAPRINAST]
ED50 (Rattus norvegicus [13]): 0.2 mg/kg

O=C(O)CCc1nc2cc3ccccc3cc2c(=O)[nH]1
inhibition in vivo at 10 mg/kg (Rattus norvegicus [3]): 7%

O=c1[nH]c(=O)c2cc3ccccc3nc2[nH]1
inhibition in vivo at 3 mg/kg (Rattus norvegicus [11]): 41%

O=C(O)c1nc2cc3ccccc3cc2c(=O)[nH]1
inhibition in vivo at 10 mg/kg (Rattus norvegicus [3]): 100%
inhibition in vivo at 1 mg/kg (Rattus norvegicus [7]): 14%
inhibition in vivo at 3 mg/kg (Rattus norvegicus [11]): 36%
inhibition in vivo at 100 mg/kg (Rattus norvegicus [5]): 0%

O=C(O)c1nc2ccccc2c(=O)[nH]1
inhibition in vivo at 10 mg/kg (Rattus norvegicus [3]): 52%

Cc1cc2c(cc1C)C(=O)C([N+](=O)[O-])C2=O
Activity (Homo sapiens [19]): 2 mg/kg
fold change (FC) (Rattus norvegicus [20]): 25
ED50 (Rattus norvegicus [21]): 1 mg/kg

Cc1nc(O)c2cc3ccccc3cc2n1
inhibition in vivo at 3 mg/kg (Rattus norvegicus [11]): 15%

O=c1[nH]cnc2cc3ccccc3cc12
inhibition in vivo at 3 mg/kg (Rattus norvegicus [11]): 31%

O=c1[nH]cnc2nc3ccccc3cc12
inhibition in vivo at 10 mg/kg (Rattus norvegicus [3]): 4%
inhibition in vivo at 3 mg/kg (Rattus norvegicus [11]): 33%
